Measurements gathered from unrelated publications.
HTR2B: 5-hydroxytryptamine receptor 2B (HTR2B, Homo sapiens, UniProt P41595)
HTR2C: 5-hydroxytryptamine receptor 2C (HTR2C, Homo sapiens, UniProt P28335)
blaNDM-1: Metallo-beta-lactamase type 2 (blaNDM-1, Klebsiella pneumoniae, UniProt C7C422)
Tmem97: Sigma intracellular receptor 2 (Tmem97, Rattus norvegicus, UniProt Q5U3Y7)

CN(C)CCc1c[nH]c2ccc(Cn3cncn3)cc12 — EC50 (HTR2B; calcium signal, agonist, fluorescence): 14000 nM
CC(C)[C@@H](Nc1nc(I)nc2c1ncn2[C@H]1[C@H](O)[C@H](O)[C@]2(CO)C[C@H]12)C1CC1 — Ki (HTR2C; ligand displacement, radioligand): 344 nM
COc1cc2c3c(c1OC)-c1ccccc1CC3NCC2 (stereo not drawn) — Ki (HTR2C; ligand displacement, radioligand; cell membranes): 446 nM
C[C@H](N)Cn1ncc2ccc3c(c21)CCCO3 — EC50 (5-hydroxytryptamine receptor 2A (Rattus norvegicus, UniProt P14842); calcium signal, agonist, fluorescence): 22.5 nM
COc1cc(CC(C)N)c(OC)cc1I (racemic) — Ki (HTR2C; ligand displacement, radioligand): 0.42 nM
O=C(O)[C@H]1CS[C@@H]2CS[C@@H](CS)N12 — Ki (blaNDM-1; enzyme activity, inhibitor, absorbance; pH 7.5): 19000 nM
COc1ccc2cccc(C(CO)CNC(=O)CF)c2c1 (stereo not drawn) — EC50 (Melatonin receptor type 1A (MTNR1A, Homo sapiens, UniProt P48039); GTPγS binding, agonist, radiometric; cell membranes): 79.4 nM
CC1(C)S[C@H]2CS[C@H](CS)N2[C@@H]1C(=O)O — Ki (blaNDM-1; enzyme activity, inhibitor, absorbance; pH 7.5): 18000 nM
CSc1nc(N[C@H](C(C)C)C2CC2)c2ncn([C@H]3[C@H](O)[C@H](O)[C@]4(CO)C[C@H]34)c2n1 — Ki (HTR2C; ligand displacement, radioligand): 432 nM
CCC1CCN(C(=O)[C@H](CCCNC(=N)N)NS(=O)(=O)c2cccc3c(N(C)C)cccc23)CC1 — Kd (Prothrombin (F2, Bos taurus, UniProt P00735); binding, ITC): 22 nM
CCN(CC)CCNC(=O)c1ccc(F)cc1 — Ki (Tmem97; ligand displacement, radioligand; cell membranes): 120000 nM
COc1cc2c3c(c1OC)-c1ccccc1C[C@H]3N(C)CC2 — Ki (HTR2C; ligand displacement, radioligand; cell membranes): 22.2 nM
CC(C)C(Nc1nc(Cl)nc2c1ncn2[C@H]1[C@H](O)[C@H](O)[C@]2(CO)C[C@H]12)C(C)C — Ki (HTR2C; ligand displacement, radioligand): 1160 nM
Ic1ccccc1CN[C@@H]1C2CCN(CC2)[C@@H]1C(c1ccccc1)c1ccccc1 (racemic) — IC50 (Substance-P receptor (TACR1, Homo sapiens, UniProt P25103); ligand displacement, radioligand): 2.62 nM
CSC[C@@]12C[C@@H]1[C@@H](n1cnc3c(N[C@H](C(C)C)C4CC4)nc(Cl)nc31)[C@H](O)[C@@H]2O — Ki (HTR2C; ligand displacement, radioligand): 2570 nM
CCCCN1CCc2cc(OC)c(OC)cc2C1 — Ki (Tmem97; ligand displacement, radioligand; cell membranes): 15 nM
COc1cc(CC(C)N)c(OC)cc1I (stereo not drawn) — Ki (HTR2B; ligand displacement, radioligand): 1.2 nM
CCCN1CCc2cc(OC)cc3c2[C@H]1Cc1ccc(O)c(O)c1-3 — Kd (D(3) dopamine receptor (Drd3, Rattus norvegicus, UniProt P19020); binding, radioligand; cell membranes): 2.02 nM
